According to ChEMBL document CHEMBL5724801, “EUbOPEN Chemogenomics Library - Multiplex” (2024):
Where “and” joins values, the source holds several entries; their conditions need not be identical. Equal entries are not always repeated.

tested on: HEK-293T; experiment: Multiplex assay against HEK293T; type: toxicity, cell-based; details: human, 12 h, 1 µM, compound concentration 1 uM
How it was run: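 Phenotypes for tubulin, mitochondrial mass and membrane permeability are expressed as per cents of healthy-nucleus cells. Cells were stained live at seeding with Hoechst33342, BioTracker Green Microtubule Cytoskeleton Dye, MitoTracker Red and Annexin V Alexa Fluor 680, then imaged after compound addition on a CQ1 microscope at 37°C and 5% CO2. Machine-learning gating in CellPathfinder separated Hoechst high-intensity objects from normal cells, divided normal cells by nuclear state (healthy, pyknosed, fragmented) and divided pyknosed cells into mitotic or apoptotic.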

Row | SMILES | Population Apoptotic (%) | Population Fragmented Nuclei (%) | Population Healthy Nuclei (%) | Population Hoechst High Intensity Objects (%) | Population Membrane Permeable-Phenotype (%) | Population Mitochondria Different-Phenotype (%) | Population Mitotic Cells (%) | Population Normal (%) | Population Pyknosed Nuclei (%) | Population Tubulin-Different-Phenotype (%)
1 | COc1cc2nc(N3CCN(C(=O)COc4c(OC)cccc4C(C)C)CC3)nc(N)c2cc1OC.Cl.Cl | 35% and 46% | 12% and 8% | 77% and 81% | 5% and 4% | 0 | 48% and 58% | 64% and 53% | 94% and 95% | 9% | 23% and 18%
2 | Cc1c(Cc2ccc3ccccc3n2)c2cc(F)ccc2n1CC(=O)O [TIMAPIPRANT] | 42% | 7% and 6% | 80% | 10% and 7% | 0 | 36% and 55% | 57% | 89% and 92% | 11% and 12% | 20% and 16%
3 | c1cc(OCCCN2CCCCC2)ccc1CN1CCCCC1 [JNJ-5207852] | 36% and 47% | 6% and 10% | 84% and 75% | 5% | 0 | 36% and 53% | 63% and 52% | 94% | 8% and 13% | 21% and 17%

same assay, conditions: human, 12 h, 1 µM, compound concentration 1 uM

Row | SMILES | Total Cell Count
4 | COc1cc2nc(N3CCN(C(=O)COc4c(OC)cccc4C(C)C)CC3)nc(N)c2cc1OC.Cl.Cl | 402 and 365
5 | Cc1c(Cc2ccc3ccccc3n2)c2cc(F)ccc2n1CC(=O)O [TIMAPIPRANT] | 394 and 280
6 | c1cc(OCCCN2CCCCC2)ccc1CN1CCCCC1 [JNJ-5207852] | 577 and 310

same assay, conditions: human, 12 h, 10 µM, compound concentration 10 uM

Row | SMILES | Population Apoptotic (%) | Population Fragmented Nuclei (%) | Population Healthy Nuclei (%) | Population Hoechst High Intensity Objects (%) | Population Membrane Permeable-Phenotype (%) | Population Mitochondria Different-Phenotype (%) | Population Mitotic Cells (%) | Population Normal (%) | Population Pyknosed Nuclei (%) | Population Tubulin-Different-Phenotype (%)
7 | COc1cc2nc(N3CCN(C(=O)COc4c(OC)cccc4C(C)C)CC3)nc(N)c2cc1OC.Cl.Cl | 52% and 57% | 13% and 14% | 69% and 67% | 25% and 18% | 1% and 3% | 74% and 66% | 48% and 42% | 74% and 81% | 17% and 18% | 81% and 66%
8 | Cc1c(Cc2ccc3ccccc3n2)c2cc(F)ccc2n1CC(=O)O [TIMAPIPRANT] | 32% and 33% | 7% and 6% | 78% | 6% and 5% | 0% | 55% and 63% | 67% and 66% | 93% and 94% | 14% and 15% | 38% and 28%
9 | c1cc(OCCCN2CCCCC2)ccc1CN1CCCCC1 [JNJ-5207852] | 40% and 66% | 7% | 75% and 67% | 7% and 11% | 0% and 1% | 63% and 69% | 59% and 33% | 92% and 88% | 17% and 24% | 52% and 41%

same assay, conditions: human, 12 h, 10 µM, compound concentration 10 uM

Row | SMILES | Total Cell Count
10 | COc1cc2nc(N3CCN(C(=O)COc4c(OC)cccc4C(C)C)CC3)nc(N)c2cc1OC.Cl.Cl | 386 and 286
11 | Cc1c(Cc2ccc3ccccc3n2)c2cc(F)ccc2n1CC(=O)O [TIMAPIPRANT] | 434 and 354
12 | c1cc(OCCCN2CCCCC2)ccc1CN1CCCCC1 [JNJ-5207852] | 328 and 259

same assay, conditions: human, 24 h, 1 µM, compound concentration 1 uM

Row | SMILES | Population Apoptotic (%) | Population Fragmented Nuclei (%) | Population Healthy Nuclei (%) | Population Hoechst High Intensity Objects (%) | Population Membrane Permeable-Phenotype (%) | Population Mitochondria Different-Phenotype (%) | Population Mitotic Cells (%) | Population Normal (%) | Population Pyknosed Nuclei (%) | Population Tubulin-Different-Phenotype (%)
13 | COc1cc2nc(N3CCN(C(=O)COc4c(OC)cccc4C(C)C)CC3)nc(N)c2cc1OC.Cl.Cl | 35% and 42% | 11% and 8% | 77% and 84% | 5% and 2% | 0% | 27% and 44% | 64% and 57% | 95% and 97% | 10% and 7% | 19% and 16%
14 | Cc1c(Cc2ccc3ccccc3n2)c2cc(F)ccc2n1CC(=O)O [TIMAPIPRANT] | 31% and 53% | 10% and 7% | 81% and 83% | 4% and 5% | 1% and 0% | 20% and 38% | 68% and 46% | 95% and 94% | 8% | 15%
15 | c1cc(OCCCN2CCCCC2)ccc1CN1CCCCC1 [JNJ-5207852] | 25% and 41% | 6% and 11% | 82% and 79% | 5% and 3% | 1% and 0% | 20% and 30% | 74% and 58% | 94% and 96% | 11% and 9% | 15% and 12%

same assay, conditions: human, 24 h, 1 µM, compound concentration 1 uM

Row | SMILES | Total Cell Count
16 | COc1cc2nc(N3CCN(C(=O)COc4c(OC)cccc4C(C)C)CC3)nc(N)c2cc1OC.Cl.Cl | 540 and 472
17 | Cc1c(Cc2ccc3ccccc3n2)c2cc(F)ccc2n1CC(=O)O [TIMAPIPRANT] | 516 and 381
18 | c1cc(OCCCN2CCCCC2)ccc1CN1CCCCC1 [JNJ-5207852] | 710 and 447

same assay, conditions: human, 24 h, 10 µM, compound concentration 10 uM

Row | SMILES | Population Apoptotic (%) | Population Fragmented Nuclei (%) | Population Healthy Nuclei (%) | Population Hoechst High Intensity Objects (%) | Population Membrane Permeable-Phenotype (%) | Population Mitochondria Different-Phenotype (%) | Population Mitotic Cells (%) | Population Normal (%) | Population Pyknosed Nuclei (%) | Population Tubulin-Different-Phenotype (%)
19 | COc1cc2nc(N3CCN(C(=O)COc4c(OC)cccc4C(C)C)CC3)nc(N)c2cc1OC.Cl.Cl | 42% and 51% | 14% and 13% | 64% and 59% | 29% and 39% | 2% | 68% and 72% | 57% and 48% | 70% and 60% | 21% and 27% | 69% and 63%
20 | Cc1c(Cc2ccc3ccccc3n2)c2cc(F)ccc2n1CC(=O)O [TIMAPIPRANT] | 32% and 37% | 7% and 12% | 78% and 77% | 4% and 5% | 0% | 31% and 44% | 67% and 62% | 95% and 94% | 13% and 10% | 28% and 20%
21 | c1cc(OCCCN2CCCCC2)ccc1CN1CCCCC1 [JNJ-5207852] | 47% and 65% | 9% and 8% | 77% and 79% | 6% and 5% | 1% and 2% | 47% and 50% | 52% and 34% | 93% and 94% | 13% and 11% | 44% and 35%

same assay, conditions: human, 24 h, 10 µM, compound concentration 10 uM

Row | SMILES | Total Cell Count
22 | COc1cc2nc(N3CCN(C(=O)COc4c(OC)cccc4C(C)C)CC3)nc(N)c2cc1OC.Cl.Cl | 498 and 286
23 | Cc1c(Cc2ccc3ccccc3n2)c2cc(F)ccc2n1CC(=O)O [TIMAPIPRANT] | 560 and 475
24 | c1cc(OCCCN2CCCCC2)ccc1CN1CCCCC1 [JNJ-5207852] | 414 and 322

same assay, conditions: human, 48 h, 1 µM, compound concentration 1 uM

Row | SMILES | Population Apoptotic (%) | Population Fragmented Nuclei (%) | Population Healthy Nuclei (%) | Population Hoechst High Intensity Objects (%) | Population Membrane Permeable-Phenotype (%) | Population Mitochondria Different-Phenotype (%) | Population Mitotic Cells (%) | Population Normal (%) | Population Pyknosed Nuclei (%) | Population Tubulin-Different-Phenotype (%)
25 | COc1cc2nc(N3CCN(C(=O)COc4c(OC)cccc4C(C)C)CC3)nc(N)c2cc1OC.Cl.Cl | 28% and 11% | 16% and 15% | 76% and 78% | 2% and 3% | 1% and 0% | 18% | 71% and 88% | 97% and 96% | 6% | 11% and 12%
26 | Cc1c(Cc2ccc3ccccc3n2)c2cc(F)ccc2n1CC(=O)O [TIMAPIPRANT] | 26% and 17% | 13% and 15% | 78% and 76% | 2% and 3% | 1% and 0% | 9% and 25% | 73% and 82% | 97% and 96% | 8% | 6% and 12%
27 | c1cc(OCCCN2CCCCC2)ccc1CN1CCCCC1 [JNJ-5207852] | 17% and 23% | 14% and 11% | 80% and 83% | 2% and 1% | 1% | 12% and 17% | 82% and 76% | 97% and 98% | 5% and 4% | 11% and 9%

same assay, conditions: human, 48 h, 1 µM, compound concentration 1 uM

Row | SMILES | Total Cell Count
28 | COc1cc2nc(N3CCN(C(=O)COc4c(OC)cccc4C(C)C)CC3)nc(N)c2cc1OC.Cl.Cl | 930 and 737
29 | Cc1c(Cc2ccc3ccccc3n2)c2cc(F)ccc2n1CC(=O)O [TIMAPIPRANT] | 799 and 566
30 | c1cc(OCCCN2CCCCC2)ccc1CN1CCCCC1 [JNJ-5207852] | 1128 and 746

same assay, conditions: human, 48 h, 10 µM, compound concentration 10 uM

Row | SMILES | Population Apoptotic (%) | Population Fragmented Nuclei (%) | Population Healthy Nuclei (%) | Population Hoechst High Intensity Objects (%) | Population Membrane Permeable-Phenotype (%) | Population Mitochondria Different-Phenotype (%) | Population Mitotic Cells (%) | Population Normal (%) | Population Pyknosed Nuclei (%) | Population Tubulin-Different-Phenotype (%)
31 | COc1cc2nc(N3CCN(C(=O)COc4c(OC)cccc4C(C)C)CC3)nc(N)c2cc1OC.Cl.Cl | 31% and 30% | 18% and 17% | 56% and 59% | 41% and 46% | 3% and 1% | 48% and 49% | 68% and 69% | 58% and 53% | 25% and 23% | 56% and 38%
32 | Cc1c(Cc2ccc3ccccc3n2)c2cc(F)ccc2n1CC(=O)O [TIMAPIPRANT] | 33% and 36% | 10% and 14% | 79% and 78% | 4% | 1% and 0% | 24% and 33% | 66% and 63% | 95% | 9% and 6% | 17% and 16%
33 | c1cc(OCCCN2CCCCC2)ccc1CN1CCCCC1 [JNJ-5207852] | 34% and 52% | 13% | 77% and 75% | 8% and 9% | 1% | 29% and 38% | 65% and 47% | 91% and 90% | 8% and 10% | 28% and 30%

same assay, conditions: human, 48 h, 10 µM, compound concentration 10 uM

Row | SMILES | Total Cell Count
34 | COc1cc2nc(N3CCN(C(=O)COc4c(OC)cccc4C(C)C)CC3)nc(N)c2cc1OC.Cl.Cl | 660 and 430
35 | Cc1c(Cc2ccc3ccccc3n2)c2cc(F)ccc2n1CC(=O)O [TIMAPIPRANT] | 752 and 630
36 | c1cc(OCCCN2CCCCC2)ccc1CN1CCCCC1 [JNJ-5207852] | 619 and 424
